ChEMBL document CHEMBL1121581, “4-Piperazinyl-10H-thieno[2,3-b][1,5]benzodiazepines as potential neuroleptics” (J Med Chem, 1980)

Assays:
Mus musculus = test: Hypothermia in mice after peroral administration; format: functional
[1] = Lethal dose in mice after perorla administration; format: toxicity, organism-based; conditions: mouse, in vivo, po
Rattus norvegicus [2] = test: Compound was assessed for its ability to block a conditioned avoidance response; Dose administered perorally is 25 mg/kg; no significant effect (0-25%block); format: functional; conditions: route oral
Procedure, shortened: (§1)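 Lilly Wistar rats (120–130 g) trained in a shuttle box to cross on a 5-s buzzer, with mild shock if no response within 1 s of buzzer end. Only rats with a high conditioned response were used. Groups of five were dosed orally 1 h 50 min before the session, then habituated 10 min and tested 20 min. Shocks were scored as % of stimuli and graded 0–5.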

Rattus norvegicus [3] = test: Ability to block a conditioned avoidance response; Dose administered perorally is 50 mg/kg.; format: functional; conditions: route oral; procedure, shortened: as §1
Rattus norvegicus [4] = test: Compound was assessed for its ability to block a conditioned avoidance response; Dose administered perorally is 10 mg/kg; no significant effect (0-25%block); format: functional; conditions: route oral; procedure, shortened: as §1
Rattus norvegicus [5] = test: Compound was assessed for its ability to produce catalepsy in rats; Dose administered perorally is 50 mg/kg; Group score is 8-15; format: functional; conditions: route oral
Procedure, shortened: (§2)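 Groups of eight Lilly Wistar rats (180–190 g) were dosed orally, then checked at 0.5, 1, 1.5, 2, 3, 4 and 5 h. Front paws were placed on a 1.5-cm rod 7 cm above the table, and hold time was recorded up to 20 min. Each rat was scored 0–5 and its maximum scores were summed per group (maximum 40), then graded 0–4.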

Rattus norvegicus [6] = test: Compound was assessed for its ability to block a conditioned avoidance response; Dose administered perorally is 50 mg/kg; 76-99%block; format: functional; conditions: route oral; procedure, shortened: as §1
Rattus norvegicus [7] = test: Compound was assessed for its ability to produce catalepsy in rats; Dose administered perorally is 8 mg/kg; Group score is 4-7; format: functional; conditions: route oral; procedure, shortened: as §2
Rattus norvegicus [8] = test: Compound was assessed for its ability to block a conditioned avoidance response; Dose administered perorally is 8 mg/kg; 31-50%block; format: functional; conditions: route oral; procedure, shortened: as §1
Rattus norvegicus [9] = test: Compound was assessed for its ability to produce catalepsy in rats; Dose administered perorally is 50 mg/kg; Group score is 4-7; format: functional; conditions: route oral; procedure, shortened: as §2
Rattus norvegicus [10] = test: Compound was assessed for its ability to produce catalepsy in rats; Dose administered perorally is 50 mg/kg; Group score is 0-3; format: functional; conditions: route oral; procedure, shortened: as §2
Rattus norvegicus [11] = test: Compound was assessed for its ability to produce catalepsy in rats; Dose administered perorally is 25 mg/kg; Group score is 8-15; format: functional; conditions: route oral; procedure, shortened: as §2
Rattus norvegicus [12] = test: Compound was assessed for its ability to block a conditioned avoidance response; Dose administered perorally is 40 mg/kg; 26-30%block; format: functional; conditions: route oral; procedure, shortened: as §1
Rattus norvegicus [13] = test: Compound was assessed for its ability to block a conditioned avoidance response; Dose administered intraperitoneally is 50 mg/kg; no significant effect (0-25%block); format: functional; conditions: route intraperitoneal
Rattus norvegicus [14] = test: Compound was assessed for its ability to block a conditioned avoidance response; Dose administered perorally is 20 mg/kg; no significant effect (0-25%block); format: functional; conditions: route oral; procedure, shortened: as §1
Rattus norvegicus [15] = test: Compound was assessed for its ability to block a conditioned avoidance response; Dose administered perorally is 20 mg/kg; 76-99%block; format: functional; conditions: route oral; procedure, shortened: as §1
Rattus norvegicus [16] = test: Compound was assessed for its ability to produce catalepsy in rats; Dose administered perorally is 20 mg/kg; Group score is 8-15; format: functional; conditions: route oral; procedure, shortened: as §2
Rattus norvegicus [17] = test: Compound was assessed for its ability to block a conditioned avoidance response; Dose administered perorally is 10 mg/kg; 51-75%block; format: functional; conditions: route oral; procedure, shortened: as §1
Rattus norvegicus [18] = test: Compound was assessed for its ability to produce catalepsy in rats; Dose administered perorally is 25 mg/kg; Group score is 16-30; format: functional; conditions: route oral; procedure, shortened: as §2
Rattus norvegicus [19] = test: Compound was assessed for its ability to block a conditioned avoidance response; Dose administered perorally is 10 mg/kg; 31-50%block; format: functional; conditions: route oral; procedure, shortened: as §1
Rattus norvegicus [20] = test: Compound was assessed for its ability to produce catalepsy in rats; Dose administered perorally is 16 mg/kg; Group score is 4-7; format: functional; conditions: route oral; procedure, shortened: as §2

Compound | EDmin (Mus musculus) | LD50 [1] | Activity (Rattus norvegicus [3]) | further results
Cc1csc2c1C(N1CCN(C)CC1)=Nc1cc(F)ccc1N2 | 25 mg/kg | > 200 mg/kg | – | Activity (Rattus norvegicus [2]): 0
CN1CCN(C2=Nc3cc(F)ccc3Nc3sc4c(c32)CCCC4)CC1 | 100 mg/kg | > 400 mg/kg | 0 | –
CCCN1CCN(C2=Nc3cc(F)ccc3Nc3sc(CC)cc32)CC1 | 6.25 mg/kg | > 100 mg/kg | – | Activity (Rattus norvegicus [4]): 0
CCc1cc2c(s1)Nc1ccccc1N=C2N1CCN(Cc2ccccc2)CC1 | 200 mg/kg | > 400 mg/kg | – | Activity (Rattus norvegicus [5]): 2; Activity (Rattus norvegicus [6]): 4
CCc1cc2c(s1)Nc1ccc([N+](=O)[O-])cc1N=C2N1CCN(C)CC1 | 50 mg/kg | > 400 mg/kg | – | Activity (Rattus norvegicus [2]): 0
CCc1cc2c(s1)Nc1ccc(Cl)cc1N=C2N1CCN(C)CC1 | 6.25 mg/kg | 50 mg/kg | – | Activity (Rattus norvegicus [7]): 1; Activity (Rattus norvegicus [8]): 2
CC(O)c1cc2c(s1)Nc1ccc(F)cc1N=C2N1CCN(C)CC1 (stereo unspecified) | 25 mg/kg | > 400 mg/kg | – | Activity (Rattus norvegicus [9]): 1; Activity (Rattus norvegicus [6]): 4
CCc1cc2c(s1)Nc1ccc(F)cc1N=C2N1CCN(Cc2ccc(Cl)cc2)CC1 | >400 mg/kg | > 400 mg/kg | 0 | Activity (Rattus norvegicus [10]): 0
CCc1cc2c(s1)Nc1ccc(F)cc1N=C2N1CCN(Cc2ccccc2)CC1 | 200 mg/kg | > 400 mg/kg | – | Activity (Rattus norvegicus [11]): 2; Activity (Rattus norvegicus [12]): 1
CCCCCCc1cc2c(s1)Nc1ccc(F)cc1N=C2N1CCN(C)CC1 | 100 mg/kg | > 400 mg/kg | 0 | –
CCOC(=O)N1CCN(C2=Nc3ccccc3Nc3sc(CC)cc32)CC1 | 50 mg/kg | > 400 mg/kg | 0 | –
CCc1cc2c(s1)Nc1ccc(F)cc1N=C2N1CCN(c2cccc(C(F)(F)F)c2)CC1 | >400 mg/kg | 400 mg/kg | – | Activity (Rattus norvegicus [13]): 0
CC(=O)c1cc2c(s1)Nc1ccc(F)cc1N=C2N1CCN(C)CC1 | 12.5 mg/kg | 200 mg/kg | – | Activity (Rattus norvegicus [5]): 2; Activity (Rattus norvegicus [14]): 0
CCc1cc2c(s1)Nc1ccccc1N=C2N1CCN(CCO)CC1 | 25 mg/kg | > 400 mg/kg | – | Activity (Rattus norvegicus [15]): 4; Activity (Rattus norvegicus [16]): 2
CCc1cc2c(s1)Nc1ccc(F)cc1N=C2NCCO | 200 mg/kg | > 800 mg/kg | 0 | Activity (Rattus norvegicus [10]): 0
CCc1cc2c(s1)Nc1ccc(F)cc1N=C2NCCN1CCN(c2ccccc2)CC1 | >400 mg/kg | > 800 mg/kg | 0 | Activity (Rattus norvegicus [10]): 0
CCc1cc2c(s1)Nc1cc(F)c(F)cc1N=C2N1CCN(C)CC1 | 6.25 mg/kg | 300 mg/kg | – | Activity (Rattus norvegicus [17]): 3; Activity (Rattus norvegicus [18]): 3
CN1CCN(C2=Nc3ccccc3Nc3sc(C(C)(C)C)cc32)CC1 | 12.5 mg/kg | 400 mg/kg | – | Activity (Rattus norvegicus [4]): 0
CCc1cc2c(s1)Nc1ccc(F)cc1N=C2NCCCN1CCOCC1 | 400 mg/kg | 800 mg/kg | – | Activity (Rattus norvegicus [13]): 0
CCOC(=O)N1CCN(C2=Nc3cc(F)ccc3Nc3sc(C)cc32)CC1 | >400 mg/kg | > 400 mg/kg | 0 | –
CCc1cc2c(s1)Nc1ccc(F)cc1N=C2N1CCCCC1 | 12.5 mg/kg | > 200 mg/kg | 0 | –
CCc1cc2c(s1)Nc1ccc(F)cc1N=C2N1CCN(C)CC1.O=C(O)/C=C\C(=O)O | 6.25 mg/kg | 200 mg/kg | – | Activity (Rattus norvegicus [7]): 1; Activity (Rattus norvegicus [8]): 2
CCc1cc2c(s1)Nc1ccccc1N=C2N1CCN(C)CC1 | 25 mg/kg | 150 mg/kg | – | Activity (Rattus norvegicus [19]): 2; Activity (Rattus norvegicus [20]): 1
